In ChEMBL document CHEMBL4145478, “Synthesis and biological evaluation of bifendate derivatives bearing 6,7-dihydro-dibenzo[c,e]azepine scaffold as potential P-glycoprotein and tumor metastasis inhibitors” (Eur J Med Chem, 2018):
Where a name gives a salt, the structure may show the parent alone. Calls of active or inactive are those of the source. The calls are words filed in the database; no cut-off is given here.

Tests used:
[1] = system: K562/A02; assay: Inhibition of P-gp-mediated drug resistance in human K562/A02 cells assessed as reduction in adriamycin IC50 at 2 uM after 72 hrs by MTS assay relative to adriamycin alone; assay type: cell-based
Summary of the method: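 K562/A02 cells exposed to adriamycin with or without 2.0 μM modulator; verapamil 2.0 μM as reference. Viability by MTS after 72 h at 37 °C (absorbance 490 nm), adriamycin IC50 from dose-response curves. Reversal fold = adriamycin IC50 alone / adriamycin IC50 with modulator.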

[2] = system: K562/A02; assay: Cytotoxicity against human K562/A02 cells assessed as reduction in cell viability after 72 hrs by MTS assay; assay type: cell-based; details: K562/A02, 72 h
Summary of the method: (§1)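 Cells (1×10^4/well) in RPMI-1640 grown 24 h, then exposed to a range of concentrations for 72 h at 37 °C, 5% CO₂. MTS added for a further 3 h at 37 °C; absorbance read at 490 nm. IC50 from dose-response curves; means of triplicate experiments.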

[3] = system: K562; assay: Cytotoxicity against human K562 cells assessed as reduction in cell viability after 72 hrs by MTS assay; assay type: cell-based; details: K562, 72 h; summary of the method: as §1
[4] = Selectivity ratio of IC50 for human K562/A02 cells to IC50 for human K562 cells; assay type: ADME; details: K562/A02 cells and K562 cells, read-out: Ratio IC50
[5] = system: K562; assay: Effect on intracellular Rh123 accumulation in human K562 cells at 0.3 to 10 uM after 1 hr by flow cytometric analysis; assay type: functional, cell-based
Summary of the method: (§2)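 1×10^6 K562 or K562/A02 cells preincubated 1 h at 37 °C with compound (10 μM single dose; dose-response at 10, 3.3 and 0.3 μM), verapamil or 0.1% DMSO vehicle, then 0.5 μM Rh123 for 30 min. Stopped and washed three times with ice-cold PBS; flow cytometry. Fold change = fluorescence over vehicle; mean ± S.D., three independent experiments.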

[6] = system: K562/A02; assay: Inhibition of P-gp mediated efflux in human K562/A02 cells assessed as increase in intracellular Rh123 accumulation after 1 hr by flow cytometric analysis; assay type: cell-based; summary of the method: as §2
[7] = system: MMP-9 (92 kDa type IV collagenase, Homo sapiens); assay: Inhibition of MMP9 activity in human MDA-MB-231 cells at 5 uM after 24 hrs by gelatin zymography assay relative to control; values are per cent of control
[8] = system: MDA-MB-231; assay: Inhibition of MMP2 expression in human MDA-MB-231 cells after 24 hrs by Western blot analysis; assay type: functional, cell-based
Summary of the method: (§3)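 MDA-MB-231 cells exposed to 5, 15 or 45 μM for 24 h, then lysed; immunoblotted with antibodies against MMP-2 and MMP-9; detection with BCIP/NBT alkaline phosphatase substrate for 15 min.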

[9] = system: MDA-MB-231; assay: Antimigratory activity against human MDA-MB-231 cells assessed as delay in cell migration at 5 to 45 uM after 4 hrs by crystal violet staining-based chamber migration assay relative to control; assay type: functional
Summary of the method: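 MDA-MB-231 cells pretreated 24 h with 5, 15 or 45 μM, suspended in serum-free medium and placed in upper transwell compartment; lower compartment medium with 10% FBS. After 4 h non-migrated cells swabbed off; migrated cells fixed in methanol, stained with 0.5% crystal violet, counted manually in three random fields. Migrated cells expressed as % of control.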

[10] = biological target: Matrix metalloproteinase-9 (Homo sapiens) (UniProt P14780); assay: Inhibition of MMP9 activity in human MDA-MB-231 cells after 24 hrs by gelatin zymography assay
[11] = biological target: 72 kDa type IV collagenase (Homo sapiens) (UniProt P08253); assay: Residual MMP2 activity in human MDA-MB-231 cells at 5 uM after 24 hrs by gelatin zymography assay relative to control
[12] = biological target: 72 kDa type IV collagenase (Homo sapiens) (UniProt P08253); assay: Inhibition of MMP2 activity in human MDA-MB-231 cells after 24 hrs by gelatin zymography assay; assay type: cell-based
[13] = system: MDA-MB-231; assay: Antiproliferative activity against human MDA-MB-231 cells after 72 hrs by MTT assay; assay type: cell-based; details: MDA-MB-231, 72 h
[14] = system: MDA-MB-231; assay: Inhibition of MMP9 expression in human MDA-MB-231 cells after 24 hrs by Western blot analysis; assay type: functional, cell-based; summary of the method: as §3
[15] = system: K562/A02; assay: Effect on P-gp mRNA expression in human K562/A02 cells at 2 uM after 48 hrs by RT-PCR analysis; assay type: functional, cell-based
[16] = system: K562/A02; assay: Effect on P-gp protein expression in human K562/A02 cells at 2 uM after 48 hrs by Western blot analysis; assay type: functional, cell-based
[17] = system: MDA-MB-231; assay: Antimigratory activity against human MDA-MB-231 cells assessed as reduction in wound healing after 24 hrs by inverted microscopic analysis; assay type: functional, cell-based
Summary of the method: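 Confluent MDA-MB-231 monolayer scratched with 200 μL pipette tip, washed twice with PBS, then exposed to 5, 15 or 45 μM in DMEM with 10% FBS. Wound photographed by inverted microscope at 0 and 24 h. Relative migration = migration distance of treated cells divided by that of control.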

[18] = system: MDA-MB-231; assay: Antimigratory activity against human MDA-MB-231 cells assessed as reduction in cell invasion at 5 to 45 uM after 24 hrs by crystal violet staining-based matrigel assay; assay type: functional
Summary of the method: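 MDA-MB-231 cells pretreated 24 h with 5, 15 or 45 μM, seeded in serum-free medium into transwell chambers precoated with matrigel (40 μg/100 μL/chamber, 37°C, 1 h); lower compartment medium with 10% FBS. Incubation 24 h, then invaded cells stained with crystal violet and counted in three random fields; expressed as % of control.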

Sequence of 72 kDa type IV collagenase (Homo sapiens) (P08253 110-660 limits assumed): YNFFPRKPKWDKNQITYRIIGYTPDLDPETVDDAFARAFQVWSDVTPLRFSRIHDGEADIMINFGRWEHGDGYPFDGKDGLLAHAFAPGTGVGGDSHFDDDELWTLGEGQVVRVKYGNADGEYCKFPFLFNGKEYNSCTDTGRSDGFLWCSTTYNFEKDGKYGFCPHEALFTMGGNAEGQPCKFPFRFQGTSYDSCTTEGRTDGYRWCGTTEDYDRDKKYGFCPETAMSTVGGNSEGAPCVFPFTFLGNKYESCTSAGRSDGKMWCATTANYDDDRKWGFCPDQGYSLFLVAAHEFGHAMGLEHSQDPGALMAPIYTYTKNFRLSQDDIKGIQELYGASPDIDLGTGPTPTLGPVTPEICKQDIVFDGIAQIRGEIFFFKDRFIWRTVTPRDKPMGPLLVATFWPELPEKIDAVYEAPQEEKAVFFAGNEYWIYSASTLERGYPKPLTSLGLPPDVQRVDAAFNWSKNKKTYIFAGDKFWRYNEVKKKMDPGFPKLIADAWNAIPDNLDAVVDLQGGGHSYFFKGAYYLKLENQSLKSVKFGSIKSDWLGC
Sequence of Matrix metalloproteinase-9 (Homo sapiens) (P14780 whole entry): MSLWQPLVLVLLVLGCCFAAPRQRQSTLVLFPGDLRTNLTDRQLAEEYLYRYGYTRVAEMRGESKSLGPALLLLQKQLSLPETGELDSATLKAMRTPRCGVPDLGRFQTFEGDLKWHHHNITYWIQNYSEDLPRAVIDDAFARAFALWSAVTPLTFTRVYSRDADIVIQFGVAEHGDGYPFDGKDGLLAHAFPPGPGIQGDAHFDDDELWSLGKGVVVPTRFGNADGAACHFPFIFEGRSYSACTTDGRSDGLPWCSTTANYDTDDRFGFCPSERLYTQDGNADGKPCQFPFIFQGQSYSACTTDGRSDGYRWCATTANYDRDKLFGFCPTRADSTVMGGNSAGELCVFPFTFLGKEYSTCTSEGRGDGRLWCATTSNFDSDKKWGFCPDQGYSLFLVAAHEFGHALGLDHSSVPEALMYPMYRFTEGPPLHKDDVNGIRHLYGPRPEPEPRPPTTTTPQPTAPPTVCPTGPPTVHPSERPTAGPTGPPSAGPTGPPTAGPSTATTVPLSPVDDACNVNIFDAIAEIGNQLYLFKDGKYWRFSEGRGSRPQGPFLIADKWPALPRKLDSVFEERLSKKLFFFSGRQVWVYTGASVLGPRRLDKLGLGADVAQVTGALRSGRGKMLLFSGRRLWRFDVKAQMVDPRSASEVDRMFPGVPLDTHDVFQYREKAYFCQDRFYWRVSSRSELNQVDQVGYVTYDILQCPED

SMILES | IC50 [2] | IC50 [3] | other results
COc1cc2c(c3c1OCO3)-c1c(cc(OC)c3c1OCO3)CN(CCc1ccc3c(c1)OCO3)C2 | > 100 µM | 51.4 µM | fold change (FC) [1]: 3.99
COc1ccccc1C(=O)NCCCCCCN1Cc2cc(OC)c3c(c2-c2c(cc(OC)c4c2OCO4)C1)OCO3 | 26.2 µM | 11 µM | 
COc1cc2c(c3c1OCO3)-c1c(cc(OC)c3c1OCO3)CN(CCCCCCNC(=O)c1ccc(C)cc1)C2 | 23.3 µM | 8.18 µM | 
COc1cccc2c1C(=O)c1c(O)c3c(c(O)c1C2=O)C[C@@](O)(C(=O)CO)C[C@@H]3O[C@H]1C[C@H](N)[C@H](O)[C@H](C)O1 [DOXORUBICIN HYDROCHLORIDE] | 25 µM | 0.39 µM | selectivity ratio [4]: 64
COc1cc2c(c3c1OCO3)-c1c(cc(OC)c3c1OCO3)CN(CCCCCCNC(=O)c1ccc(Cl)cc1Cl)C2 | 34.5 µM | 13.7 µM | 
COc1cc2c(c3c1OCO3)-c1c(cc(OC)c3c1OCO3)CN(CCCCCCNC(=O)c1cccs1)C2 | 29 µM | 12.5 µM | 
COc1ccccc1NC(=O)CCN1Cc2cc(OC)c3c(c2-c2c(cc(OC)c4c2OCO4)C1)OCO3 | 72.9 µM | 23.1 µM | 
COc1cc2c(c3c1OCO3)-c1c(cc(OC)c3c1OCO3)CN(CCCCCCNC(=O)c1ccc(Cl)cc1)C2 | 18.4 µM | 5.85 µM | 
COc1cc2c(c3c1OCO3)-c1c(cc(OC)c3c1OCO3)CN(CCCCCCNC(=O)c1ccc(Cl)c(Cl)c1)C2 | 11.5 µM | 5.07 µM | 
COc1ccc(C(=O)NCCN2Cc3cc(OC)c4c(c3-c3c(cc(OC)c5c3OCO5)C2)OCO4)cc1OC | 65.8 µM | 30.5 µM | inhibition [5]: inactive; inhibition [6]: Dose-dependent effect
COc1cc(C(=O)NCCCCCCN2Cc3cc(OC)c4c(c3-c3c(cc(OC)c5c3OCO5)C2)OCO4)cc(OC)c1OC | 31.8 µM | 11.8 µM | 
COc1ccc(C(=O)NCCCCCCN2Cc3cc(OC)c4c(c3-c3c(cc(OC)c5c3OCO5)C2)OCO4)cc1OC | 28.3 µM | 14.1 µM | 
COc1ccc(NC(=O)CCN2Cc3cc(OC)c4c(c3-c3c(cc(OC)c5c3OCO5)C2)OCO4)cc1 | 43.2 µM | 29.8 µM | 
COc1cc(C(=O)NCCN2Cc3cc(OC)c4c(c3-c3c(cc(OC)c5c3OCO5)C2)OCO4)cc(OC)c1OC | 47.2 µM | 16.9 µM | residual activity [7]: 58.2%; inhibition [8]: Dose-dependent effect; Activity [9]: 65.7%; inhibition [10]: Dose-dependent effect; residual activity [11]: 59.1%; inhibition [12]: Dose-dependent effect; IC50 [13]: 85.8 µM; inhibition [5]: inactive; inhibition [14]: Dose-dependent effect; fold change (FC) [1]: 3.82; Activity [15]: inactive; Activity [16]: inactive; inhibition [6]: Dose-dependent effect; Activity [17]: Active; Activity [18]: Active
COc1ccc(NC(=O)CCN2Cc3cc(OC)c4c(c3-c3c(cc(OC)c5c3OCO5)C2)OCO4)cc1OC | 69.9 µM | 34.8 µM | residual activity [7]: 52.6%; inhibition [8]: Dose-dependent effect; Activity [9]: 54.8%; inhibition [10]: Dose-dependent effect; residual activity [11]: 52.8%; inhibition [12]: Dose-dependent effect; IC50 [13]: 80.5 µM; inhibition [5]: inactive; inhibition [14]: Dose-dependent effect; fold change (FC) [1]: 5.76; Activity [15]: inactive; Activity [16]: inactive; inhibition [6]: Dose-dependent effect; Activity [17]: Active; Activity [18]: Active
COc1cc2c(c3c1OCO3)-c1c(cc(OC)c3c1OCO3)CN(CCNC(=O)c1ccc(C)cc1)C2 | 28.2 µM | 14.4 µM | 
COc1ccccc1C(=O)NCCN1Cc2cc(OC)c3c(c2-c2c(cc(OC)c4c2OCO4)C1)OCO3 | 63.9 µM | 15 µM | 
